Source: ChEMBL document CHEMBL3525912, “Sulfation of 4-hydroxy toremifene: individual variability, isoform specificity, and contribution to toremifene pharmacogenomics” (Drug Metab Dispos, 2012)

B1: Sulfotransferase 1A1 (Homo sapiens) (protein)
chain: MELIQDTSRPPLEYVKGVPLIKYFAEALGPLQSFQARPDDLLISTYPKSGTTWVSQILDMIYQGGDLEKCHRAPIFMRVPFLEFKAPGIPSGMETLKDTPAPRLLKTHLPLALLPQTLLDQKVKVVYVARNAKDVAVSYYHFYHMAKVHPEPGTWDSFLEKFMVGEVSYGSWYQHVQEWWELSRTHPVLYLFYEDMKENPKREIQKILEFVGRSLPEETVDFVVQHTSFKEMKKNPMTNYTTVPQEFMDHSISPFMRKGMAGDWKTTFTVAQNERFDADYAEKMAGCSLSFRSEL
B2: Sulfotransferase 1E1 (Homo sapiens) (protein)
chain: MNSELDYYEKFEEVHGILMYKDFVKYWDNVEAFQARPDDLVIATYPKSGTTWVSEIVYMIYKEGDVEKCKEDVIFNRIPFLECRKENLMNGVKQLDEMNSPRIVKTHLPPELLPASFWEKDCKIIYLCRNAKDVAVSFYYFFLMVAGHPNPGSFPEFVEKFMQGQVPYGSWYKHVKSWWEKGKSPRVLFLFYEDLKEDIRKEVIKLIHFLERKPSEELVDRIIHHTSFQEMKNNPSTNYTTLPDEIMNQKLSPFMRKGITGDWKNHFTVALNEKFDKHYEQQMKESTLKFRTEI

Legend:
[1] = substrate: CN(C)CCOc1ccc(/C(=C(/CCCl)c2ccccc2)c2ccc(O)cc2)cc1; test: Activity of human SULT1A1 expressed in escherichia coli assessed as enzyme-mediated 4-(4-chloro-1-(4-(2-(dimethylamino)ethoxy)phenyl)-2-phenylbut-1-enyl)phenyl hydrogen sulfate formation after 15 mins by Michaelis-Menten equation in presence of 20 uM PAPS; assay type: ADME
In short: (§1)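 Purified E. coli-expressed human enzyme (DEAE-Sepharose, ~80% pure; activity per total protein) incubated with 0.1–30 µM 4-OH-TOR, 20 µM PAPS, 50 mM potassium phosphate pH 6.2, 15 min at 37 °C. Reaction started with enzyme, stopped with acetonitrile:acetic acid (96:4). Sulfate quantified by radio-HPLC. Triplicate runs, corrected with a no-substrate control. Low substrate range chosen to limit substrate inhibition.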

[2] = substrate: CN(C)CCOc1ccc(/C(=C(/CCCl)c2ccccc2)c2ccc(O)cc2)cc1; test: Activity of human SULT1E1 expressed in escherichia coli assessed as enzyme-mediated 4-(4-chloro-1-(4-(2-(dimethylamino)ethoxy)phenyl)-2-phenylbut-1-enyl)phenyl hydrogen sulfate formation after 15 mins by Michaelis-Menten equation in presence of 20 uM PAPS; assay type: ADME; in short: as §1

Row | Protein | Km [1] [µM] | Vmax [1] [µmol/min] | Km [2] [µM] | Vmax [2] [µmol/min]
1 | B1 | 2.6 | 0.0085 |  | 
2 | B2 |  |  | 6.4 | 0.0055
